Our source for the IC50, selectivity ratio and Activity values is ChEMBL document CHEMBL4014305, “Anti-leishmanial and cytotoxic activities of amino acid-triazole hybrids: Synthesis, biological evaluation, molecular docking and in silico physico-chemical properties” (Bioorg Med Chem Lett, 2017).

The test system of data set [1] is Leishmania donovani. The experiment in a line: Antileishmanial activity against Leishmania donovani Dd8 promastigote forms after 48 hrs by neubauer hemocytometer method. The format is functional. As to conditions: for IC50: Dd8, 48 h. The gist of the method:
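Promastigotes of L. donovani Dd8 strain exposed 48 h to increasing concentrations of test agent; percent viability scored, IC50 derived.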

A short description of data set [2]: Selectivity index, ratio of IC50 for human PMA-differentaited THP1 cells to IC50 for promastigote form of Leishmania donovani Dd8. The format is toxicity. As to conditions: PMA-differentiated THP1 cells, read-out: Ratio IC50. Put shortly:
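Ratio of IC50 against THP-1 macrophages (normal cells) to IC50 against L. donovani promastigotes.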

For data set [3], the system named is THP-1. Put plainly: Cytotoxicity against human PMA-differentaited THP1 cells after 24 hrs by MTT assay. The format is cell-based. Particulars: THP-1, 24 h.
The subject of data set [4] is THP-1. Put plainly: Cytotoxicity against human PMA-differentaited THP1 cells assessed as cell viability at 100 uM after 24 hrs by MTT assay. Particulars: thp-1, 24 h. The format is cell-based.

As to `N[C@@H](Cc1c[nH]c2ccccc12)C(=O)OCc1cn(-c2ccccc2)nn1`, the IC50 (as a rule, the concentration needed to halve the response being measured) in data set [1] stood at 138 µM; in data set [3], 191 µM. Further, in data set [2], the selectivity ratio worked out at 1.39.

With `O=C(OCc1cn(-c2ccccc2)nn1)[C@@H]1CCCN1`, the Activity result in data set [1] was “Dose-dependent effect”; in data set [4], “Non-Toxic”. In addition, the IC50 in data set [1] was 96.9 µM; in data set [3], 780 µM. Moreover, the selectivity ratio in data set [2] came to 8.05.

In the case of `N[C@@H](Cc1c[nH]c2ccccc12)C(=O)OCc1cn(-c2ccc(Cl)cc2)nn1`, the IC50 in data set [1] came to 129 µM; in data set [3], 317 µM. Further, the selectivity ratio in data set [2] amounted to 2.46.

On to `CCCCCCCCCCCCCCCCOP(=O)([O-])OCC[N+](C)(C)C` [MILTEFOSINE], for which the results for the IC50 in data set [1] and in data set [3] were 27.1 µM and 54.1 µM, respectively. The selectivity ratio in data set [2] was found to be 1.99.

As for `Cc1ccc(-n2cc(COC(=O)[C@@H](N)Cc3ccccc3)nn2)cc1`, the results for the Activity result in data set [1] and in data set [4] were “Dose-dependent effect” and “Non-Toxic”, respectively. Moreover, the IC50 in data set [1] was 88.8 µM; in data set [3], 292 µM. In data set [2], the selectivity ratio was 3.28.

On to `N[C@@H](Cc1ccccc1)C(=O)OCc1cn(-c2ccc(F)cc2)nn1`, for which the concentration for half-maximal inhibition (IC50) in data set [1] came out at 133 µM; in data set [3], 196 µM. Besides, the selectivity ratio in data set [2] came out at 1.48.

With `N[C@@H](Cc1ccccc1)C(=O)OCc1cn(-c2ccc([N+](=O)[O-])cc2)nn1`, the figures for the IC50 in data set [1] and in data set [3] were 171 µM and 180 µM, respectively. Besides, in data set [2], the selectivity ratio turned out to be 1.05.

Turning to `Cc1ccc(-n2cc(COC(=O)[C@@H]3CCCN3)nn2)cc1`, the IC50 in data set [1] is 175 µM; in data set [3], 421 µM. For the same compound, the selectivity ratio in data set [2] turned out to be 2.4.

Regarding `O=C(OCc1cn(-c2ccc(F)cc2)nn1)[C@@H]1CCCN1`, the IC50 in data set [1] is 122 µM; in data set [3], 309 µM. In addition, in data set [2], the selectivity ratio was 2.54.

On to `COc1ccc(-n2cc(COC(=O)[C@@H]3CCCN3)nn2)cc1`, for which the IC50 in data set [1] is 104 µM; in data set [3], 218 µM. Also, in data set [2], the selectivity ratio stood at 2.11.

Take `N[C@@H](Cc1c[nH]c2ccccc12)C(=O)OCc1cn(-c2ccc([N+](=O)[O-])cc2)nn1`: the IC50 was 119 µM in data set [1] and 174 µM in data set [3]. The selectivity ratio in data set [2] came out at 1.47.

Regarding `O=C(OCc1cn(-c2ccc([N+](=O)[O-])cc2)nn1)[C@@H]1CCCN1`, the half-maximal inhibitory concentration (IC50) in data set [1] stood at 189 µM; in data set [3], 344 µM. Moreover, the selectivity ratio in data set [2] worked out at 1.82.

Regarding `N[C@@H](Cc1ccccc1)C(=O)OCc1cn(-c2ccc(Cl)cc2)nn1`, the IC50 in data set [1] was determined as 132 µM; in data set [3], 389 µM. For the same compound, the selectivity ratio in data set [2] came out at 2.94.

For `N[C@@H](Cc1ccccc1)C(=O)OCc1cn(-c2ccccc2)nn1`, the IC50 in data set [1] was 163 µM; in data set [3], 504 µM. In data set [2], the selectivity ratio worked out at 3.09.

For the compound `N[C@@H](Cc1c[nH]c2ccccc12)C(=O)OCc1cn(-c2ccc(F)cc2)nn1`, the IC50 in data set [1] was determined as 151 µM; in data set [3] it was 352 µM. Besides, the selectivity ratio in data set [2] was 2.32.

For the compound `COc1ccc(-n2cc(COC(=O)[C@@H](N)Cc3c[nH]c4ccccc34)nn2)cc1`, the Activity result in data set [1] is “Dose-dependent effect”; in data set [4], “Non-Toxic”. For the same compound, the IC50 was 94.5 µM in data set [1] and 195 µM in data set [3]. Further, in data set [2], the selectivity ratio was found to be 2.06.

In the case of `Cc1ccc(-n2cc(COC(=O)[C@@H](N)Cc3c[nH]c4ccccc34)nn2)cc1`, the IC50 turned out to be 99.4 µM in data set [1] and 293 µM in data set [3]. In addition, the selectivity ratio in data set [2] was determined as 2.95.

As to `COc1ccc(-n2cc(COC(=O)[C@@H](N)Cc3ccccc3)nn2)cc1`, the IC50 in data set [1] was 144 µM; in data set [3], 260 µM. Besides, the selectivity ratio in data set [2] is 1.8.

For the compound `O=C(OCc1cn(-c2ccc(Cl)cc2)nn1)[C@@H]1CCCN1`, the IC50 in data set [1] is 157 µM; in data set [3], 346 µM. In data set [2], the selectivity ratio was found to be 2.2.
